Screens from PubChem.
In the library only some 3.2% were active in any assay of this set; here they are far more common.
UBC13 polyUb = blocks human UBC13 polyubiquitin chain formation; TR-FRET; inhibition, % at 20 µM; 0.47% of 330,000 active; AID 485273; in the data active = inhibition above about 45%, passing the limit was not always enough; inconclusive = no clear call, values can overlap the other calls
MEKK3 PB1 HTS = modulators (inhibitors or enhancers) of MEK5 binding to human MEKK3 PB1 domain; 1.4% of 290,000 active; binding response (% of control), % at 10 µM; bead-based flow cytometry, Alexa488-MEK5 binding to MEKK3; actives lie on both sides; 0 = blocked by unlabeled MEK5, 100 = vehicle; Q99759;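 active = binding response more than 3 SD above or below the average of its plate-row segment, actives on both sides; inconclusive = wells at one plate position flagged as instrument error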;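 also: Alexa488 bead fluorescence after subtracting the streptavidin-only scavenger bead signal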
Target sequence (Q99759 whole entry, looked up, the tested form may be a part): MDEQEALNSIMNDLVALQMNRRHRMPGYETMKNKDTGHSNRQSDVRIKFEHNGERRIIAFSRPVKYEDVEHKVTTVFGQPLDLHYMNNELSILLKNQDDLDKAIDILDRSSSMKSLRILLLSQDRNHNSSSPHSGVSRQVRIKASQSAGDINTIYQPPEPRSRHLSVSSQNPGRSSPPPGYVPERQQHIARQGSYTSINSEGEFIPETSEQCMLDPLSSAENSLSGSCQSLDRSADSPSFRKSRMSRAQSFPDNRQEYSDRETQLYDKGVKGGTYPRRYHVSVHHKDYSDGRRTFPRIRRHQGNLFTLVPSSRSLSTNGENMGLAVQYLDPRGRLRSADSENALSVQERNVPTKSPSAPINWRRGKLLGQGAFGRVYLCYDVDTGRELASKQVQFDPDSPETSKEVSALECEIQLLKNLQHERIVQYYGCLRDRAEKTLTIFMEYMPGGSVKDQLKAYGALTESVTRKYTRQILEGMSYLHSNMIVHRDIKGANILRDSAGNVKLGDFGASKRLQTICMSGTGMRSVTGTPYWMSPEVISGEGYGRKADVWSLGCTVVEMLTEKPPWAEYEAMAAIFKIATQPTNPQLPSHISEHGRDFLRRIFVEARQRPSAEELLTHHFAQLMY
MEKK2mut PB1 HTS = signal of MEK5 binding to mutant human MEKK2 PB1 domain. 0.35% of 290,000 active. percent response, % at 10 µM. bead flow cytometry, Alexa488-MEK5 binding to MEKK2 mutant. AID 1530; in the data active = percent response above about 24%, passing the limit was not always enough
MEKK2 WT-MEK5 = raises or lowers MEK5 binding to wildtype human MEKK2 PB1 domain; Q9Y2U5; bead flow cytometry, Alexa488-MEK5 binding to MEKK2 WT; actives lie on both sides; binding response (% of control), % at 10 µM; 1.1% of 290,000 active; AID 1531; in the data active = binding response below about 67% or above about 130%; inconclusive = no clear call, values can overlap the other calls; inactive = in between
Apaf-1 inh = human Apaf-1 inhibition. inhibition, % at 20 µM. AID 489030. reconstituted apoptosome caspase-3 activity, DEVD-Rh110 fluorescence. O14727. 0.71% of 330,000 active; active = inhibition of at least 40% at 20 µM;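 also: plate controls were DMSO wells for no effect and DEVD-CHO caspase inhibitor wells for full effect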
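System – cell-free apoptosome with Apaf-1, procaspase-3 and caspase-9 · Buffer or medium – pH 7.5 Hepes buffer with CHAPS, BSA, DTT · Also added – cytochrome c with DEVD-Rh110 · Times – 30 min compound preincubation, 50 min activation, room temperature · Technique – Rh110 fluorescence intensity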
DSG3 Ab inh = inhibitors of pemphigus antibody binding to human desmoglein-3 | binding (percent of control), % at 10 µM | DSG3-coupled beads, scFv-anti-DSG3-GFP binding, flow cytometry; active compounds read low | 0.48% of 310,000 active | P32926 | AID 588358;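 active = binding more than 3 SD below its plate's average and above zero; inconclusive = below that plate limit but binding exactly zero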;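 also: hits lower antibody fragment binding to DSG3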
MEKK2wt confirm = raises or lowers MEK5 binding to wildtype human MEKK2, retest | AID 1892 | 2.4% of 5,900 active | bead flow cytometry, Alexa488-MEK5 binding to MEKK2 WT; actives lie on both sides | binding response (% of control), % at 10 µM | shares compounds with MEKK3 PB1 HTS; in the data active = binding response below about 16% or above about 210%; inactive = in between
MEKK2mut-MEK5 = signal of MEK5 binding to mutant human MEKK2, retest; shares compounds with MEKK3 PB1 HTS; bead flow cytometry, Alexa488-MEK5 binding to MEKK2 mutant; 2% of 5,900 active; percent response, % at 10 µM; in the data active = percent response mostly above about 71%, no sharp cut-off; inactive = mostly below about 38%;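 also: higher means compound restores mutant binding toward wildtype level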
MEKK3-MEK5 inh = confirmation of inhibitors of MEK5 binding to human MEKK3; shares compounds with MEKK3 PB1 HTS; bead flow cytometry, Alexa488-MEK5 binding to MEKK3; active compounds read low; binding response (% of control), % at 10 µM; 1.8% of 5,900 active; AID 1894;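 active = binding response below 72% of control, or above a set upper limit, though filed actives all read lower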;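 also: 100% = DMSO only wells and 0% = binding blocked by excess unlabeled MEK5; lower values mean stronger disruption of MEK5 binding to MEKK3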
* = called active by the depositor; ? = inconclusive; nt = not tested or not shown; [ ] = dose if it differs, or a comment.

SMILES	UBC13 polyUb	MEKK3 PB1 HTS	MEKK2mut PB1 HTS	MEKK2 WT-MEK5	Apaf-1 inh	DSG3 Ab inh	MEKK2wt confirm	MEKK2mut-MEK5	MEKK3-MEK5 inh
Cc1nc2ccc(Cl)cc2c(-c2ccccc2)c1CC(=O)O	-9.3	98.0	-2.0	97.0	-7.0	93.7	nt	nt	nt
CC1(C)Cc2cccc(OCC(O)CN3CCN(c4ccccn4)CC3)c2O1 (stereo not drawn)	nt	127.0*	9.0	127.0	nt	nt	101.0	-5.0	101.0
CCCCCOc1ccc(/C(C)=N/NC2=NCCN2)cc1	34.8	106.0	20.0	148.0*	8.7	131.8	129.0	10.0	93.0
N=c1n(Cc2ccccc2)c2ccccc2n1Cc1ccccc1	23.9	95.0	-2.0	106.0	13.2	109.8	nt	nt	nt
COc1ccc(N2CCN(C(=O)NC3CCCCC3)CC2)cc1	-5.1	77.0*[inhibitor]	-2.0	99.0	4.2	nt	104.0	1.0	102.0
O=C(CN1C(=O)c2cccc([N+](=O)[O-])c2C1=O)N1CCN(c2ccc(F)cc2)CC1	-9.8	47.0*[inhibitor]	-17.0	53.0	-5.9	100.1	102.0	5.0	106.0
CCCCNC(=S)N/N=C1\C(=O)c2cccc3cccc1c23	-3.7	71.0*[inhibitor]	-5.0	74.0	5.0	106.8	97.0	-3.0	97.0
COc1ccc(C(c2nnnn2C2CCCCC2)N2CCN(c3ccc(OC)cc3)CC2)cc1 (stereo not drawn)	-0.3	101.0	-3.0	101.0	14.3	109.0	nt	nt	nt
COc1ccc(-n2cc(-c3ccccc3)[nH]c2=S)cc1	5.6	130.0*	1.0	105.0	8.6	119.9	101.0	2.0	101.0
CN(C(=O)COC(=O)C(Cc1ccccc1)NC(=O)c1ccccc1)c1ccccc1 (stereo not drawn)	4.7	134.0*	0.0	106.0	-0.7	110.0	101.0	-8.0	98.0
CCN(CC)c1ccc(/C=N/NS(=O)(=O)c2ccc(CNC(C)=O)cc2)cc1	-8.5	145.0*	0.0	109.0	-5.6	108.0	98.0	-4.0	100.0
O=C(Nc1ccc(Cl)cc1)C1CCCN(c2ncnc3c2nc2n3CCCCC2)C1 (stereo not drawn)	16.6	100.0	-3.0	98.0	21.3	98.2	nt	nt	nt
O=C1NN(c2ccccc2)C(=O)/C1=C/c1ccc(-c2ccc(C(=O)O)cc2)o1	-33.9	100.0	3.0	103.0	6.8	97.5	nt	nt	nt
CC(C)(C)C(=O)Nc1ccc2oc(-c3cc(F)c(F)cc3Cl)nc2c1	12.5	1.0*[inhibitor]	-19.0	1.0*[inhibitor]	13.2	98.2	103.0	-2.0	100.0
O=C(CCCN1C(=O)c2cccc3cccc(c23)C1=O)N1CCN(c2ncccn2)CC1	-20.0	97.0	-2.0	94.0	-2.1	107.8	nt	nt	nt
CN(C)c1cccc(C(=O)OCCNC(=O)c2cccc(S(=O)(=O)N3CCOCC3)c2)c1	5.4	46.0*[inhibitor]	-12.0	52.0	-4.7	97.1	104.0	3.0	102.0
COc1ccc(C(CNC(=O)c2cccc(S(=O)(=O)Nc3ccc(F)cc3)c2)N(C)C)cc1 (stereo not drawn)	9.7	nt	nt	nt	2.8	104.6	nt	nt	nt
CC1SC(=S)N(c2ccc(N(C)C)cc2)C1=O (stereo not drawn)	0.7	102.0	2.0	101.0	3.6	99.1	nt	nt	nt
COc1ccc(/C=C2\SC(=O)N(CCC(=O)Nc3ccccc3)C2=O)cc1OC	2.6	89.0	-2.0	90.0	-10.3	93.8	nt	nt	nt
CCc1cc[n+](CC(=O)Nc2ccc(Cl)cc2Cl)cc1	10.5	3.0*[inhibitor]	-4.0	4.0*[inhibitor]	0.4	105.8	108.0	4.0	101.0
O=C(NCCCN1CCCC1)c1ccc(CS(=O)(=O)c2ccc(Br)cc2)o1	6.7	nt	nt	nt	8.5	107.9	nt	nt	nt
COc1ccccc1N(CC(=O)NC1CCCC1)C(=O)CCCC(=O)Nc1ccccn1	-2.7	102.0	-2.0	101.0	2.6	122.5	nt	nt	nt
COc1cc2[nH]c(=O)c(C(=O)NCc3ccc(C)cc3)c(O)c2cc1OC	nt	nt	nt	nt	nt	99.4	nt	nt	nt
CCOC(=O)C1=C(COC(=O)C2CC(=O)N(c3ccccc3CC)C2)NC(=O)NC1C (stereo not drawn)	nt	nt	nt	nt	nt	99.7	nt	nt	nt
O=[N+]([O-])c1ccccc1S(=O)(=O)N1CCN(Cc2ccccc2)CC1	5.4	105.0	3.0	104.0	4.6	110.7	nt	nt	nt
SMILES	UBC13 polyUb	MEKK3 PB1 HTS	MEKK2mut PB1 HTS	MEKK2 WT-MEK5	Apaf-1 inh	DSG3 Ab inh	MEKK2wt confirm	MEKK2mut-MEK5	MEKK3-MEK5 inh
Cc1ccc2[nH]c(C)c(/C=N/Nc3nc4ccccc4s3)c2c1	32.8	96.0	5.0	138.0*	1.5	99.0	117.0	-2.0	96.0
COc1cc2[nH]c(=O)n(CCCC(=O)N3CC=C(c4ccccc4)CC3)c(=O)c2cc1OC	-3.1	127.0*	10.0	120.0	23.6	103.1	105.0	4.0	104.0
COc1ccc(OCC(=O)Nc2cc3c(cc2C(=O)O)OCCCO3)cc1	2.6	99.0	7.0	95.0	7.5	105.3	nt	nt	nt
Cc1cc(S(=O)(=O)Nc2ccc(C(=O)NCCN3CCOCC3)cc2)ccc1F	nt	nt	nt	nt	nt	106.5	nt	nt	nt
COc1ccc(CCNC(=O)c2cccc(-n3cnnn3)c2)cc1	-2.8	nt	nt	nt	11.1	94.8	nt	nt	nt
C(=C\c1ccccc1)/C=N/Nc1nncc(-c2ccccc2)n1	-27.8	131.0*	0.0	109.0	-2.8	nt	100.0	-1.0	100.0
O=C(CNc1cc(S(=O)(=O)N2CCCC2)ccc1OCC(F)(F)F)Nc1ccc(SC(F)F)cc1	5.8	144.0*	1.0	115.0	-11.7	83.5	90.0	-13.0	100.0
Brc1ccccc1OCCNCc1ccccc1	5.6	88.0	-11.0	95.0	2.0	100.0	nt	nt	nt
O=c1cc(C=NNc2ccccc2)[nH]c(=O)[nH]1	nt	nt	nt	nt	nt	95.8	nt	nt	nt
O=C(/C=C/c1cccc([N+](=O)[O-])c1)N1CCN(c2ccc(F)cc2)CC1	-1.9	133.0*	0.0	109.0	4.0	99.0	96.0	-5.0	97.0
Cc1ccsc1C(=O)OCC(=O)c1ccc(OC(F)F)cc1	7.5	nt	nt	nt	-9.5	nt	nt	nt	nt
C=CCN1C(=O)c2ccc(C(=O)N3CCC(C(N)=O)CC3)cc2C1=O	-1.1	99.0	6.0	106.0	-1.5	99.1	nt	nt	nt
O=C(C1=C(Nc2ccccc2)c2ccccc2S(=O)(=O)N1)c1ccccc1	-63.2	64.0*[inhibitor]	-2.0	85.0	25.0	101.3	95.0	-7.0	103.0
